MEKK2 WT-MEK5 – raises or lowers MEK5 binding to wildtype human MEKK2 PB1 domain; Q9Y2U5; bead flow cytometry, Alexa488-MEK5 binding to MEKK2 WT; actives lie on both sides; binding response (% of control), % at 10 µM; hit rate 1.1% among 290,000; in the data active = binding response below about 67% or above about 130%
UBC13 polyUb – blocks human UBC13 polyubiquitin chain formation. P61088. TR-FRET. inhibition, % at 20 µM. hit rate 0.47% among 330,000. AID 485273; in the data active = inhibition above about 45%, passing the limit was not always enough
Target sequence (P61088 whole entry, looked up): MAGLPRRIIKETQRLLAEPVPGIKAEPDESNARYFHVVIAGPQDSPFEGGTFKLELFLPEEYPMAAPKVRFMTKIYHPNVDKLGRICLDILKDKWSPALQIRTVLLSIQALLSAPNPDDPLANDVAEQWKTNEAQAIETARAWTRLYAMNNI
MEKK2 mut-MEK5 – signal of MEK5 binding to mutant human MEKK2 PB1 domain | hit rate 0.35% among 290,000 | percent response, % at 10 µM | bead flow cytometry, Alexa488-MEK5 binding to MEKK2 mutant | AID 1530; in the data active = percent response above about 24%, passing the limit was not always enough
MEKK3 PB1 HTS – MEKK3-MEK5 PB1 interaction, increase or decrease; Q99759; bead-based flow cytometry, Alexa488-MEK5 binding to MEKK3; actives lie on both sides; 0 = blocked by unlabeled MEK5, 100 = vehicle; binding response (% of control), % at 10 µM; hit rate 1.4% among 290,000; AID 1529;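 active = binding response more than 3 SD above or below the average of its plate-row segment, actives on both sides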;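 also: Alexa488 bead fluorescence after subtracting the streptavidin-only scavenger bead signal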
PREPL inhibitor – human PREPL enzyme inhibition. hit rate 0.68% among 320,000. AID 2751. Q4J6C6. inhibition, % at 5.96 µM. recombinant PREPL, fluorescence polarization activity-based probe; in the data active = inhibition above about 43%
Apaf-1 inh – inhibitors of human Apaf-1 apoptosome; inhibition, % at 20 µM; reconstituted apoptosome caspase-3 activity, DEVD-Rh110 fluorescence; hit rate 0.71% among 330,000; AID 489030; active = inhibition of at least 40% at 20 µM
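Material: biochemical Apaf-1 apoptosome reconstitution. Medium: Hepes buffer, pH 7.5. Also added: cytochrome c activation, bis-DEVD rhodamine 110 substrate. Timing: 30 min compound preincubation, 50 min activation, room temperature. Measured by: rhodamine 110 fluorescence at Ex 480/Em 540 nm.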
Apaf-1 inh conf – confirmation of Apaf-1 inhibitors; inhibition, % at 20 µM; reconstituted apoptosome, caspase-3 DEVD-Rh110 fluorescence; shares compounds with Apaf-1 inh; hit rate 25% among 1,800; AID 504614;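 active = mean inhibition of at least 40% at 20 µM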
Rh110 quench – counter-screen for Apaf-1 inhibitors: fluorescence interference. shares compounds with Apaf-1 inh. Rh110 fluorescence interference, quenched caspase reaction. activation (fluorescence interference), % at 20 µM. 1,800 tested, under 10 active. AID 504615;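 active = signal rise of 40% or more at 20 µM, treated as a fluorescence artifact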
Fluor interf inh – shows fluorescence interference in the Apaf-1 inhibitor assay format | shares compounds with Apaf-1 inh | fluorescence interference counterscreen, Apaf-1 assay format | IC50, µM | 460 tested, under 10 active; call rule not given here
Hits are given with their value; n = inactive; x = no result shown. In the library only some 3.1% were active in any assay of this set; here they are far more common.

SMILES | MEKK2 WT-MEK5 | UBC13 polyUb | MEKK2 mut-MEK5 | MEKK3 PB1 HTS | PREPL inhibitor | Apaf-1 inh | Apaf-1 inh conf | Rh110 quench | others
COc1ccc2[nH]c3c(c2c1)CCN1C(=O)C(CC(=O)NCCC2=CCCCC2)C[C@H](C(=O)N2CCOCC2)[C@@]31CCC1CCCC1 (some centres undefined) | x | x | x | x | x | 44 | n | n
Cc1ccccc1NC(=O)COC(=O)CNC(=O)c1sc2ccccc2c1Cl | n | n | n | n | n | n | x | x
COc1cccc(OC2OC3COC(C)(C)OC3C(O)C2NC(C)=O)c1 (centres undefined) | n | n | n | n | n | n | x | x
CCC12CCCN3CCc4c(n(c5ccccc45)C(O)(C(=O)OC)C1)C32 (centres undefined) | n | n | n | n | n | 41 | n | n
Cc1ccc(OCC(=O)N/N=C\c2c(C)n(C)c3ccccc23)c([N+](=O)[O-])c1 | n | n | n | n | n | 42.0 | n | n
N#Cc1c(N2CCCC(O)C2)nc(N)c2c(N)nc3c(c12)CC(=O)N3C12CC3CC(CC(C3)C1)C2 (centres undefined) | n | n | n | n | n | 98 | 44 | n | Fluor interf inh=n
CN(C)S(=O)(=O)c1ccc(C(=O)NC(=O)CSc2nncs2)cc1 | x | n | x | x | n | n | x | x
O=C(c1ccc(-c2cccc(C(F)(F)F)c2)o1)N1CCCC(C(F)(F)F)C1 (centres undefined) | x | n | x | x | n | 42.8 | n | n
c1csc(-c2nc3c4ccccc4c4ccccc4c3[nH]2)c1 | n | n | n | n | n | 44 | n | n
Cn1c(C(=O)NCCN2CCCCCC2)cc2c(=O)n(C)c3ccccc3c21 | n | n | n | n | n | 43 | n | n
O=C(NC(=S)Nc1ccc2c(c1)OCCO2)c1ccccc1 | n | n | n | n | n | n | x | x
CC1CN(S(=O)(=O)c2cccc(C(=O)N(CCc3ccccc3)Cc3ccccc3)c2)CC(C)O1 (centres undefined) | x | n | x | x | n | 45 | n | n
COc1c2ccoc2nc2c(OC)c(OC[C@@H](O)C(C)(C)O)ccc12 | x | n | x | x | n | n | x | x
Cc1ccc(C(=O)N2CCCC(C(=O)Nc3cccc(-c4ccc(F)cc4)c3)C2)cn1 (centres undefined) | n | n | n | n | n | n | x | x
CC(=O)NCCc1nc2cc(NC(=O)c3ccc([N+](=O)[O-])cc3)ccc2n1C | n | n | n | n | x | n | x | x
Cc1cccc(/C=N/NC(=O)C(C)Nc2cccc3ccccc23)n1 (centres undefined) | n | n | n | n | n | 90.9 | n | n
O=C(CN(C(=O)CCC(=O)Nc1nccs1)c1ccccc1F)NCCc1ccccc1 | n | n | n | n | n | n | x | x
CCc1ccc(C(=O)CN2C(=O)NC3(CCc4ccccc43)C2=O)cc1 (centres undefined) | x | n | x | x | n | n | x | x
Cc1ccc(NC2=C/C(=N/S(=O)(=O)c3cccs3)c3ccccc3C2=O)cc1 | n | n | n | n | n | 92 | 95 | n | Fluor interf inh=n
COc1ccccc1C(CNC(=O)c1cccc(S(=O)(=O)Nc2ccc(C)cc2)c1)N(C)C (centres undefined) | n | n | n | n | n | 46.1 | n | n
Nc1ncc(Br)cc1N=Cc1ccccc1 | n | n | n | n | n | 62 | n | n
COc1ccc(N2CCN(S(=O)(=O)c3c(C)[nH]c(C)c3C(=O)N3CCCC3)CC2)cc1 | n | n | n | n | n | n | x | x
O=C(NCCCN1CCCCCC1)c1cc2c(=O)oc3ccccc3c2s1 | 136.0 | n | n | n | n | 40.5 | n | n
NC(N)=N/N=C/c1ccccc1 | n | n | n | n | n | n | x | x
COc1ccc(S(=O)(=O)N2CCOCC2)cc1C(=O)N1CCCC1 | n | n | n | n | n | n | x | x
CSCC[C@H](NC(=O)N1C[C@H]2C[C@@H](C1)c1cccc(=O)n1C2)C(=O)Nc1ccc(NC(C)=O)cc1 | n | n | n | n | n | n | x | x
COc1cccc2c(=O)c3cccc(N)c3[nH]c12 | n | n | n | n | n | 70 | n | n
O=C(COC(=O)CNC(=O)c1ccccc1)NC(=O)NC1CCCCC1 | x | n | x | x | n | n | x | x

Source: PubChem
